# Experimental data reported in the M2OR odorant receptor database.
# Where a chain is given by its changes, count along the chain named.
# Experiments:
# Details in all cases: stereoisomer not certain
# A0A140T8K0 = tested on: T1, A0A140T8K0
# T1 sequence (whole entry): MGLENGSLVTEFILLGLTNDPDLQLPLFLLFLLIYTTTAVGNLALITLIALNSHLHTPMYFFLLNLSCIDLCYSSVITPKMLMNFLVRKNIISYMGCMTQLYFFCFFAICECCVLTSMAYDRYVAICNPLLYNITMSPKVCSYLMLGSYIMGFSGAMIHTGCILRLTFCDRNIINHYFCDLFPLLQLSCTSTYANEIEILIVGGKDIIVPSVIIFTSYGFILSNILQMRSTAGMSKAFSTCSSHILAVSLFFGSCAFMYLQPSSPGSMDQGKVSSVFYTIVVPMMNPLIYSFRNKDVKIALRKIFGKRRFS
# In short: (§1)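 Whether a receptor–molecule pair is responsive (active) rests on the original authors' judgment that its measured signal was statistically different from baseline. Pairs without that judgment are non-responsive (inactive). Sources used varied assay methods, commonly transient luciferase assays in mammalian cell lines.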
# A0A140T8K4 = tested on: T2, A0A140T8K4
# T2 sequence (whole entry): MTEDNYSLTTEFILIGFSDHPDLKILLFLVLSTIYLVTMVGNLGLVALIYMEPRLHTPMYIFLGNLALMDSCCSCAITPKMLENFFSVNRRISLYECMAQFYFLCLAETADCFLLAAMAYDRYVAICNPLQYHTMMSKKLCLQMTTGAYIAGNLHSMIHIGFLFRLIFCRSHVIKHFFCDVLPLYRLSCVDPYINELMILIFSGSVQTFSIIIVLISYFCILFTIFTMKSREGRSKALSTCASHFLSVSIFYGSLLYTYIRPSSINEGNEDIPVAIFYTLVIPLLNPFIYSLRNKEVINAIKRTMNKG
# In short: as §1
# A0A1L1SVG7 = tested on: T3, A0A1L1SVG7
# T3 sequence (whole entry): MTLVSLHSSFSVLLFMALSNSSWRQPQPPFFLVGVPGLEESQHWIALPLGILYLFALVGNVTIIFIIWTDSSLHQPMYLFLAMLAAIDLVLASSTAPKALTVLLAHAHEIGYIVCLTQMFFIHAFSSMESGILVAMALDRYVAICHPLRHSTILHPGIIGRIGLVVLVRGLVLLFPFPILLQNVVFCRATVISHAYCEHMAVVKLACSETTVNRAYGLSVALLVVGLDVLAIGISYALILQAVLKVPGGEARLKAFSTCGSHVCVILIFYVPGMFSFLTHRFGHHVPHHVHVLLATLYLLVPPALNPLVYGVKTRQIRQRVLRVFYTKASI
# In short: as §1
# A0A2J8MY22 = tested on: T4, A0A2J8MY22
# T4 sequence (whole entry): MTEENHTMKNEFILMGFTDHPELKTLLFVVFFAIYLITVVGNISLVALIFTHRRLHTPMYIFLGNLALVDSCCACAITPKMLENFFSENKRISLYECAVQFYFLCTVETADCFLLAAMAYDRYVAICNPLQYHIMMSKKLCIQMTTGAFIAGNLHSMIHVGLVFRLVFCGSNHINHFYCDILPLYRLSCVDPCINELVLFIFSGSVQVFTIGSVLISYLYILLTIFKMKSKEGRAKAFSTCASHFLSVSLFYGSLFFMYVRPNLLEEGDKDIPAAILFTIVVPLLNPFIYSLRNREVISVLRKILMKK
# In short: as §1
# A0A2R8ZIW4 = tested on: T5, A0A2R8ZIW4
# T5 sequence (whole entry): T4 sequence (whole entry) with V39I, I280V
# In short: as §1
# A0A3Q7SVK8 = tested on: T6, A0A3Q7SVK8
# T6 sequence (whole entry): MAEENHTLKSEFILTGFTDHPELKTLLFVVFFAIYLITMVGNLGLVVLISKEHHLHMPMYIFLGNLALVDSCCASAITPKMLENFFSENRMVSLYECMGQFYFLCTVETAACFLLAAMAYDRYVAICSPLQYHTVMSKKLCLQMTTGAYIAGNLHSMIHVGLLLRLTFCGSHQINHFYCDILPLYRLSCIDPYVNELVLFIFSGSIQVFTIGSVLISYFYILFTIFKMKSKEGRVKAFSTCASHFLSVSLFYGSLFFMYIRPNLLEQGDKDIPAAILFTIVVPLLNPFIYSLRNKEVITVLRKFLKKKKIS
# In short: as §1
# A0A6P3DZI2 = tested on: T7, A0A6P3DZI2
# T7 sequence (whole entry): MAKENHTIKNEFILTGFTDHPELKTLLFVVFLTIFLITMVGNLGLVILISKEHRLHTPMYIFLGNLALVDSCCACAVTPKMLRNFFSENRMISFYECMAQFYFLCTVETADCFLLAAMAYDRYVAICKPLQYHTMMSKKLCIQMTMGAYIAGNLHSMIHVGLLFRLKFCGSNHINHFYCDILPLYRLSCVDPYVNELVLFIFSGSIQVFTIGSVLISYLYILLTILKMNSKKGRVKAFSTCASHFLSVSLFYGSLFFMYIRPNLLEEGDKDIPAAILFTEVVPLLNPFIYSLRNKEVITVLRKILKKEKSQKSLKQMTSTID
# In short: as §1
# A0A6P6H1F7 = tested on: T8, A0A6P6H1F7
# T8 sequence (whole entry): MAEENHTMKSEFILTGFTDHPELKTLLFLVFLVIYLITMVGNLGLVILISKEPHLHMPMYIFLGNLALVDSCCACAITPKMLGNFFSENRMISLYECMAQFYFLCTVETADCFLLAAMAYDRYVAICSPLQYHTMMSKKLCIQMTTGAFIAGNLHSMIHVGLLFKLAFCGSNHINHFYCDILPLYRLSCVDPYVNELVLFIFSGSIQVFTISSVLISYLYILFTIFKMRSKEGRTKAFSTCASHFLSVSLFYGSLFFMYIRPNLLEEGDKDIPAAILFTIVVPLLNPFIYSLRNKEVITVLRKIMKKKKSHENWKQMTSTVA
# In short: as §1
# 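Also: active if original authors judged signal statistically different from baseline.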
structure (smiles),measurement,setting,value
CCCCCCOC(C)=O,odorant receptor agonist call,A0A140T8K0,inactive
same,odorant receptor agonist call,A0A140T8K4,inactive
same,odorant receptor agonist call,A0A1L1SVG7,inactive
CCCC(=O)C(C)=O,odorant receptor agonist call,A0A140T8K0,inactive
same,odorant receptor agonist call,A0A140T8K4,inactive
same,odorant receptor agonist call,A0A1L1SVG7,inactive
CCCCCOC(=O)CCCCC,odorant receptor agonist call,A0A140T8K0,inactive
same,odorant receptor agonist call,A0A140T8K4,inactive
same,odorant receptor agonist call,A0A1L1SVG7,inactive
CC(=O)OCC=C(C)C,odorant receptor agonist call,A0A140T8K0,inactive
same,odorant receptor agonist call,A0A140T8K4,inactive
same,odorant receptor agonist call,A0A1L1SVG7,inactive
CC(=O)Oc1ccccc1,odorant receptor agonist call,A0A140T8K0,inactive
same,odorant receptor agonist call,A0A140T8K4,inactive
same,odorant receptor agonist call,A0A1L1SVG7,inactive
C=CC(=C)CCC=C(C)CCC=C(C)C,odorant receptor agonist call,A0A140T8K0,inactive
CCCCC(C)=O,odorant receptor agonist call,A0A140T8K0,inactive
same,odorant receptor agonist call,A0A140T8K4,inactive
same,odorant receptor agonist call,A0A1L1SVG7,inactive
CC(=O)OCc1ccccc1,odorant receptor agonist call,A0A140T8K0,inactive
same,odorant receptor agonist call,A0A140T8K4,inactive
same,odorant receptor agonist call,A0A1L1SVG7,inactive
CCOC(=O)C(C)C,odorant receptor agonist call,A0A140T8K0,inactive
same,odorant receptor agonist call,A0A140T8K4,inactive
same,odorant receptor agonist call,A0A1L1SVG7,inactive
O=C1Cc2ccccc2O1,odorant receptor agonist call,A0A140T8K0,inactive
same,odorant receptor agonist call,A0A140T8K4,inactive
same,odorant receptor agonist call,A0A1L1SVG7,inactive
CCC(=O)C(=O)CC,odorant receptor agonist call,A0A140T8K0,inactive
same,odorant receptor agonist call,A0A140T8K4,inactive
same,odorant receptor agonist call,A0A1L1SVG7,inactive
CCCCCCCO,odorant receptor agonist call,A0A140T8K0,inactive
same,odorant receptor agonist call,A0A140T8K4,inactive
same,odorant receptor agonist call,A0A1L1SVG7,inactive
COc1cc(C(=O)O)ccc1O,odorant receptor agonist call,A0A140T8K0,inactive
same,odorant receptor agonist call,A0A140T8K4,inactive
same,odorant receptor agonist call,A0A1L1SVG7,inactive
CCCCC(=O)CC,odorant receptor agonist call,A0A140T8K0,inactive
same,odorant receptor agonist call,A0A140T8K4,inactive
same,odorant receptor agonist call,A0A1L1SVG7,inactive
CCCCCCCCS,odorant receptor agonist call,A0A140T8K0,inactive
same,odorant receptor agonist call,A0A140T8K4,inactive
same,odorant receptor agonist call,A0A1L1SVG7,inactive
CCCCCOC(=O)CC,odorant receptor agonist call,A0A140T8K0,inactive
CC(=O)OCCc1ccccc1,odorant receptor agonist call,A0A140T8K0,inactive
CCCCCCCCO,odorant receptor agonist call,A0A140T8K0,inactive
same,odorant receptor agonist call,A0A140T8K4,inactive
same,odorant receptor agonist call,A0A1L1SVG7,inactive
CCCCCC(=Cc1ccccc1)C(OC)OC,odorant receptor agonist call,A0A140T8K0,inactive
CCCCCC=O,odorant receptor agonist call,A0A140T8K0,inactive
same,odorant receptor agonist call,A0A140T8K4,inactive
same,odorant receptor agonist call,A0A1L1SVG7,inactive
CCCCCCC=CC=O,odorant receptor agonist call,A0A140T8K0,inactive
CC(C)=CCCC(C)CCO (stereo unspecified),odorant receptor agonist call,A0A140T8K0,inactive
same,odorant receptor agonist call,A0A140T8K4,inactive
same,odorant receptor agonist call,A0A1L1SVG7,inactive
CCCCCCCC(C)=O,odorant receptor agonist call,A0A140T8K0,inactive
same,odorant receptor agonist call,A0A140T8K4,inactive
same,odorant receptor agonist call,A0A1L1SVG7,inactive
CCCCCCCCCS,odorant receptor agonist call,A0A140T8K0,inactive
same,odorant receptor agonist call,A0A140T8K4,inactive
same,odorant receptor agonist call,A0A1L1SVG7,inactive
CCCCCCCCC(=O)O,odorant receptor agonist call,A0A140T8K0,inactive
same,odorant receptor agonist call,A0A140T8K4,inactive
same,odorant receptor agonist call,A0A1L1SVG7,active
CCCCOC=O,odorant receptor agonist call,A0A140T8K0,inactive
same,odorant receptor agonist call,A0A140T8K4,inactive
same,odorant receptor agonist call,A0A1L1SVG7,inactive
CCC(C)O (stereo unspecified),odorant receptor agonist call,A0A140T8K0,inactive
CCCCCCC(C)=O,odorant receptor agonist call,A0A140T8K0,inactive
same,odorant receptor agonist call,A0A140T8K4,inactive
same,odorant receptor agonist call,A0A1L1SVG7,inactive
CC12CCC(CC1=O)C2(C)C (stereo unspecified),odorant receptor agonist call,A0A140T8K0,inactive
same,odorant receptor agonist call,A0A140T8K4,inactive
same,odorant receptor agonist call,A0A1L1SVG7,inactive
O=C(O)CCCCCBr,odorant receptor agonist call,A0A140T8K0,inactive
CC(C)=CCCC(C)=CCO,odorant receptor agonist call,A0A140T8K0,inactive
same,odorant receptor agonist call,A0A140T8K4,inactive
same,odorant receptor agonist call,A0A1L1SVG7,inactive
C=CCOC(=O)CCCCCC,odorant receptor agonist call,A0A140T8K0,inactive
same,odorant receptor agonist call,A0A140T8K4,inactive
same,odorant receptor agonist call,A0A1L1SVG7,inactive
CCCCCC(=O)CC,odorant receptor agonist call,A0A140T8K0,inactive
same,odorant receptor agonist call,A0A140T8K4,inactive
same,odorant receptor agonist call,A0A1L1SVG7,inactive
c1ccccc1,odorant receptor agonist call,A0A140T8K0,inactive
same,odorant receptor agonist call,A0A140T8K4,inactive
same,odorant receptor agonist call,A0A1L1SVG7,inactive
C=C1C2CCC(C2)C1(C)C (stereo unspecified),odorant receptor agonist call,A0A140T8K0,inactive
CCC(=O)O,odorant receptor agonist call,A0A140T8K0,inactive
same,odorant receptor agonist call,A0A140T8K4,inactive
same,odorant receptor agonist call,A0A1L1SVG7,inactive
O=C1CCOc2ccccc21,odorant receptor agonist call,A0A140T8K0,inactive
same,odorant receptor agonist call,A0A140T8K4,inactive
same,odorant receptor agonist call,A0A1L1SVG7,inactive
CC1=NC(C)C(C)S1 (stereo unspecified),odorant receptor agonist call,A0A140T8K4,active
same,odorant receptor agonist call,A0A2J8MY22,active
same,odorant receptor agonist call,A0A2R8ZIW4,active
same,odorant receptor agonist call,A0A3Q7SVK8,active
same,odorant receptor agonist call,A0A6P3DZI2,active
same,odorant receptor agonist call,A0A6P6H1F7,active
CC(=O)c1cnccn1,odorant receptor agonist call,A0A140T8K4,inactive
same,odorant receptor agonist call,A0A2J8MY22,active
same,odorant receptor agonist call,A0A2R8ZIW4,active
same,odorant receptor agonist call,A0A3Q7SVK8,active
same,odorant receptor agonist call,A0A6P3DZI2,inactive
same,odorant receptor agonist call,A0A6P6H1F7,active
CCCCCCCCCO,odorant receptor agonist call,A0A140T8K0,inactive
same,odorant receptor agonist call,A0A140T8K4,inactive
same,odorant receptor agonist call,A0A1L1SVG7,inactive
CCCCCO,odorant receptor agonist call,A0A140T8K4,inactive
same,odorant receptor agonist call,A0A1L1SVG7,inactive
O=c1ccc2ccccc2o1,odorant receptor agonist call,A0A140T8K4,inactive
same,odorant receptor agonist call,A0A1L1SVG7,inactive
CCc1nccnc1C(C)=O,odorant receptor agonist call,A0A140T8K4,inactive
same,odorant receptor agonist call,A0A2J8MY22,active
same,odorant receptor agonist call,A0A2R8ZIW4,active
same,odorant receptor agonist call,A0A3Q7SVK8,active
same,odorant receptor agonist call,A0A6P3DZI2,inactive
same,odorant receptor agonist call,A0A6P6H1F7,active
CCCC(C)=O,odorant receptor agonist call,A0A140T8K4,inactive
same,odorant receptor agonist call,A0A1L1SVG7,inactive
CCCCCCO,odorant receptor agonist call,A0A140T8K0,inactive
same,odorant receptor agonist call,A0A140T8K4,inactive
same,odorant receptor agonist call,A0A1L1SVG7,inactive
C=Cc1cnccn1,odorant receptor agonist call,A0A140T8K4,inactive
same,odorant receptor agonist call,A0A2J8MY22,active
same,odorant receptor agonist call,A0A2R8ZIW4,active
same,odorant receptor agonist call,A0A3Q7SVK8,active
same,odorant receptor agonist call,A0A6P3DZI2,inactive
same,odorant receptor agonist call,A0A6P6H1F7,active
